# Compound activity deposited in PubChem by Sanford-Burnham Center for Chemical Genomics.
# An excerpt weighted towards active compounds, which were near 1.5% of everything screened.
# PPC-1+TRAIL kill: compounds killing PPC-1 cancer cells with TRAIL present, primary screen, TRAIL potentiator project, ATPLite luminescence, uHTS; 220,000 tested, 0.41% active; cell killing (% activity), % at 4 µM or 5 µM; PPC-1 cells + TRAIL, ATPLite viability luminescence; AID 1443, 2008;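 active means cell killing above 50% in the first pass at 4 µM, then a duplicate retest at 5 µM averaging 50% or more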;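 further: plate controls were cells with TRAIL plus DMSO for no effect and medium-only wells lacking cells for full effect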
# FLuc inhib CS: firefly luciferase enzyme inhibitors, primary screen, artefact control for luciferase-based inhibitor screens, biochemical, luminescence, ATPLite; Luciferin 4-monooxygenase (Photinus pyralis), P08659; 10 min; inhibition, % at 10 µM; 200,000 tested, 1.5% active;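 active means inhibition above about 50% when tested at 10 µM, limit read from the data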
# Target sequence (P08659 whole entry, looked up): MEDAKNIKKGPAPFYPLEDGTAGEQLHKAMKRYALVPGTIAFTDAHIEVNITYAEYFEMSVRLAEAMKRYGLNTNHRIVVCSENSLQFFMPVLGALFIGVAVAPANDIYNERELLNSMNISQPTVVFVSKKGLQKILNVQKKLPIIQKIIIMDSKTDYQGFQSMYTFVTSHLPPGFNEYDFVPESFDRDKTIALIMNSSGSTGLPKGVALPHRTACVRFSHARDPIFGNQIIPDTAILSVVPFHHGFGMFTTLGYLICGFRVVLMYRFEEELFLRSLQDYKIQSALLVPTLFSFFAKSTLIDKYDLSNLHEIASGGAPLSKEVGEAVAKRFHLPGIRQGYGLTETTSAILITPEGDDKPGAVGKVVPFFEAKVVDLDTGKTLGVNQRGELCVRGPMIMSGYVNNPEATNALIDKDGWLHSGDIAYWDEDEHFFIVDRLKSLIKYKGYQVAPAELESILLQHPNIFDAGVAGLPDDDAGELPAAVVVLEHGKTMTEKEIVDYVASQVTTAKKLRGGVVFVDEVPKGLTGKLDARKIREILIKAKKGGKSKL
# FLuc stim CS: FLuc activators, initial screening, artefact control for FLuc-dependent activation tests, biochemical, ATPlite luminescence; AID 1027, 2008; activation factor at 10 µM; 200,000 tested, under 10 active; Luciferin 4-monooxygenase (Photinus pyralis), P08659; ATPlite luciferase biochemical, 10 min; 0 = ATP-free wells, 1 = DMSO control;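 active means luciferase activation factor, scaled between plate controls, of at least 2 with compound at 10 µM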
#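 Material: Luciferase/luciferin reagent mix | Doses: Test compounds dosed from 2 mM stocks in 100% DMSO | Timing: 10 min incubation after luciferase reagent addition, room temperature | Measured by: Luminescence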
# C8 TRAIL sens: viability loss with TRAIL in NB7+C8 cells, primary screen, TRAIL sensitizer project, cell-based, ATPlite luminescence; inhibition (viability loss, TRAIL sensitization), % at 10 µM; 360,000 tested, 1% active;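 active means compounds causing at least 50% loss of cell viability in the single-dose screen, relative to plate controls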
# Numbers without * were called inactive; nt = not tested or not shown.
SMILES,PPC-1+TRAIL kill,FLuc inhib CS,FLuc stim CS,C8 TRAIL sens
Cc1ccc(Nc2nnc(SCC3CCCCO3)s2)cc1 (configuration not stated),14,7,0.9,9
Cc1[nH]ccc2cc3nc4ccccc4c3cc12,nt,nt,nt,34
Cc1cccn2c1nc(=S)n2C(=O)c1ccco1,28,85*,0.1,41
O=C(Nc1cccnc1)c1ccc(-c2ccccc2)cc1,41,51*,0.5,35
COc1ccc(NC(=O)c2cccc(N3C(=O)c4ccc(C(=O)Nc5ccc(OC)c(O)c5)cc4C3=O)c2)cc1O,nt,nt,nt,58*
COc1ccc(Cl)cc1Nc1nc(N)c2ccccc2n1,nt,nt,nt,1
Cc1c(/C=C/C(=O)c2ccc(Cl)s2)cnn1C,14,62*,0.4,-5
Cc1cc2nc(N3C(=O)CNC3=S)sc2cc1C,48,82*,0.2,57*
COc1ccc(CN2CCC(n3nccc3NC(=O)C3CC3)CC2)c(Cl)c1OC,nt,nt,nt,7
Cc1cccc(NS(=O)(=O)c2ccc3c(c2)Cc2cc(S(=O)(=O)Nc4cccc(C)c4C)ccc2-3)c1C,8,-2,1,60*
Nc1ccc2ccccc2c1N=Nc1ccccc1,nt,nt,nt,0
O=C(Nc1nc2cc3c(cc2s1)OCCO3)c1cccs1,21,nt,nt,63*
CSc1ccccc1C(=O)Nc1nc2ccccc2[nH]1,11,23,0.8,13
COc1cc(/C=C/c2nc3ccccc3c(=O)[nH]2)cc(OC)c1OC,nt,nt,nt,10
O=C(NC(=S)Nc1ccc(CN2CCOCC2)cc1)c1cc2ccccc2o1,19,-7,1.1,0
CCCc1nc2oc3c(Cl)ncnc3c2c2c1CCCC2,31,nt,nt,14
CCN(CC)c1ccc(N=Cc2ccccc2[N+](=O)[O-])cc1,57*,66*,0.3,-3
Cc1ccc(SCC(=O)OCC(=O)NC2(C#N)CCCCC2)cc1,nt,nt,nt,-2
CCOc1ccc(NC(C(=O)Nc2cccc(C(C)=O)c2)c2ccccc2)cc1 (configuration not stated),3,-7,1.1,-27
O=C(CC1CCCCC1)c1c(O)c2ccccc2oc1=O,-2,2,1,54*
O=C1CCCCC1Sc1nnc(-c2ccc3c(c2)OCO3)o1 (configuration not stated),6,89*,0.1,53*
Cc1ccc(C(=O)N/N=C\c2sccc2C)cn1,10,47,0.5,14
O=C(Nc1ccc(Cl)cc1)Nc1cccc(C(=O)O)c1,27,76*,0.2,65*
COc1ccc2cc1Oc1ccc(cc1)CC1c3c(cc(OC)c4c3Oc3cc5c(cc3O4)CCNC5C2)CCN1C (configuration not stated),23,nt,nt,93*
O=C1C(=Cc2cccc(Cl)c2)CCc2ccccc21,nt,nt,nt,9
SMILES,PPC-1+TRAIL kill,FLuc inhib CS,FLuc stim CS,C8 TRAIL sens
CCOC(=O)c1c(N)sc(C(=O)Nc2ccccc2F)c1C,37,75*,0.2,45
CC(C)N=c1cc2n(-c3ccc(Cl)cc3)c3ccccc3nc-2cc1Nc1ccc(Cl)cc1,nt,nt,nt,81*
OC(CN1CCN(Cc2ccccc2)CC1)c1ccccc1 (configuration not stated),10,5,0.9,-13
CCOc1ccc2nc(NC(=O)CN3CCC(n4nnc5cc(C(F)(F)F)ccc54)CC3)sc2c1,13,4,1,56*
O=C(Nc1ccc2ccccc2c1)c1ccccc1Cl,nt,nt,nt,39
Cn1nnnc1SCC(=O)Nc1ccccc1C(N)=O,-5,0,1,0
Cc1nn(-c2ccccc2)c(Cl)c1/C=N/NC(=O)c1ccco1,20,58*,0.4,29
O=c1c2c(nc3cc(-c4ccccc4)[nH]n13)CCS2,14,60*,0.4,9
O=C(O/N=C1/CCCc2occc21)c1ccccc1,1,70*,0.3,13
CC(=O)c1ccc(NC2=C(N3CCOCC3)C(=O)c3ccccc3C2=O)cc1,-6,-5,1.1,16
COC(=O)c1sc(NC(=S)NC(=O)c2ccccc2)nc1C,-2,63*,0.4,49
CC1(C)N=C(N)N=C(N)N1c1ccccc1,14,-6,1.1,85*
COc1cc2c(cc1OC)C(c1ccccc1)CC2=O (configuration not stated),10,nt,nt,8
Cc1cc(C(=O)COc2ccc3ccc(=O)oc3c2)c(C)n1C,8,15,0.8,9
CCc1nnc(NC(=O)CSc2ccc(-c3nc4ccc(C)cc4[nH]3)cn2)s1,24,58*,0.4,54*
N#Cc1c(NC(=O)c2nc3ncccn3n2)sc2c1CCCCC2,12,57*,0.4,-4
O=C(O)c1cc(-c2c[nH]c3ccccc23)nc2ccc3ccccc3c12,41,80*,0.2,46
CC(C)C[C@@H](CN1CCCC1CN1C(=S)NC[C@@H]1Cc1ccc(O)cc1)N1C[C@H](Cc2ccccc2)N(CC2CCCCCC2)C1=S (some centres not stated),nt,nt,nt,23
CN(CC(=O)NCc1cccnc1)S(=O)(=O)c1ccc(F)cc1,nt,nt,nt,-1
O=C1[C@H]2[C@@H](c3ccccc3)N[C@]3(CCCN(Cc4ccc(F)cc4)C3=O)[C@H]2C(=O)N1Cc1ccccc1,nt,nt,nt,-17
COCCn1nnnc1C(c1cc2cc(C)ccc2[nH]c1=O)N1CCN(C2CCCCC2)CC1 (configuration not stated),23,-1,1,0
Cc1cc(-c2ccccc2)nc(N/N=C/c2ccc(O)cc2)n1,nt,nt,nt,77*
COc1ccccc1CN1CC(C(=O)N(C)Cc2ccc(C)o2)CCC1=O (configuration not stated),nt,nt,nt,-8
Cc1nn(-c2ccccc2)c(N)c1-c1ccccc1,33,73*,0.3,47
COc1ccc(-c2cc(C(=O)OCC(=O)Nc3ccc4c(c3)OCO4)c3ccccc3n2)cc1,31,16,0.8,56*
SMILES,PPC-1+TRAIL kill,FLuc inhib CS,FLuc stim CS,C8 TRAIL sens
C=CCN(c1ccccc1)S(=O)(=O)c1cccc(C(=O)Nc2cccc(C)n2)c1,nt,nt,nt,12
Cc1cccc(N2CCN(C(=S)Nc3ccc4nc(N5CCN(C)CC5)cc(C)c4c3)CC2C)c1 (configuration not stated),25,-6,1.1,67*
O=C(O)COc1ccccc1/C=N/NC(=O)c1cc(-c2ccc(F)cc2)nc2ccccc12,34,59*,0.4,20
C=CCOc1cccc(/C=C/c2nc3ccccc3c(=O)[nH]2)c1,nt,nt,nt,57*
CCOc1ccc(-c2cc(N3C(=O)Nc4ccccc4N3O)on2)cc1,7,76*,0.2,56*
CN1C[C@@H]2[C@@H]3C(=O)N(Cc4ccccc4)C(=O)[C@@H]3[C@](Cc3ccccc3)(C1=O)N2C(=O)c1ccc(C(C)(C)C)cc1,nt,nt,nt,65*
